Results taken from ChEMBL document CHEMBL4414551, “Design, Synthesis, and Biological Evaluation of Substituted 4,6-Dihydrospiro[[1,2,3]triazolo[4,5-b]pyridine-7,3'-indoline]-2',5(3H)-dione Analogues as Potent NS4B Inhibitors for the Treatment of Dengue Virus Infection” (J Med Chem, 2019).
The source made the active and inactive calls. The rule behind the calls is not given here.

How the values were obtained:
dengue virus type 2 [1] = test: Inhibition of NS4B in Dengue virus 2 NGC infected in human HuH7 replicon cells lysates at 10 ujM incubated for 48 hrs by SDS-PAGE based pull down assay; type: subcellular; conditions: Lysate
In short: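 Huh7 cells, 4×10⁶ per T-75, infected next day with DENV-2 NGC at MOI 2.0 with 10 µM biotinylated probe, or 0.25% DMSO, for 48 h at 37 °C. Lysis in 20 mM Tris-HCl pH 7.5, 100 mM NaCl, 0.5% DDM with protease inhibitors. Lysate spiked with compound to 100 µM final, then streptavidin magnetic beads at 4 °C overnight. Bead eluates resolved on 12% SDS-PAGE; NS4B detected by anti-NS4B monoclonal Western blot.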

[2] = Cytotoxicity in human HuH7 replicon cells infected with Dengue virus 2 NGC assessed as reduction in cell viability incubated for 48 hrs by Cell-titer-Glo reagent based assay; parameters: species or system Huh-7
In short: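 Huh7 cells or Huh7 replicon cells plated, then held at 37 °C with 5% CO₂ overnight. Exposed to 2-fold serial compound dilutions for 48 h, in duplicate. Viability read with CellTiter-Glo and normalized to 0.45% DMSO wells set at 100%. CC50 from four-parameter logistic fit.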

dengue virus type 3 = test: Antiviral activity against Dengue virus 3 D3MY05-34640 infected in human HuH7 replicon cells expressing Renilla luciferase and neomycin-resistance genes assessed as reduction in viral replication incubated for 48 hrs by luciferase reporter replicon-based assay; type: functional, organism-based; conditions: D3MY05-34640, Huh-7, 48 h
In short: (§1)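 Huh7 cells stably carrying a Renilla luciferase/neomycin-resistance replicon (DENV-1 WestPac, DENV-2 NGC, DENV-3 D3MY05-34640 or DENV-4 D4MY01-22713). Cells seeded at 10k per well and incubated overnight at 37 °C, 5% CO2. Then exposed to 2-fold serial compound dilutions for 48 h, in duplicate. Luciferase read with a live-cell substrate. EC50 from four-parameter logistic fit.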

dengue virus type 2 [3] = test: Antiviral activity against Dengue virus 2 NGC infected in human HuH7 replicon cells expressing Renilla luciferase and neomycin-resistance genes assessed as reduction in viral replication incubated for 48 hrs by luciferase reporter replicon-based assay; type: functional, organism-based; conditions: Huh-7, 48 h; in short: as §1
dengue virus type 1 [4] = test: Antiviral activity against Dengue virus 1 WestPac infected in human HuH7 replicon cells expressing Renilla luciferase and neomycin-resistance genes assessed as reduction in viral replication incubated for 48 hrs by luciferase reporter replicon-based assay; type: functional, organism-based; conditions: Huh-7, 48 h; in short: as §1
dengue virus type 4 [5] = test: Antiviral activity against Dengue virus 4 D4MY01-22713 infected in human HuH7 replicon cells expressing Renilla luciferase and neomycin-resistance genes assessed as reduction in viral replication incubated for 48 hrs by luciferase reporter replicon-based assay; type: functional, organism-based; conditions: D4MY01-22713, Huh-7, 48 h; in short: as §1
dengue virus type 4 [6] = test: Antiviral activity against Dengue virus 4 D4MY01-22713 infected in human HuH7 replicon cells expressing Renilla luciferase and neomycin-resistance genes assessed as reduction in viral replication up to 10 uM incubated for 48 hrs by luciferase reporter replicon-based assay; type: functional, organism-based; in short: as §1
dengue virus type 1 [7] = test: Antiviral activity against Dengue virus 1 WestPac infected in human HuH7 replicon cells expressing Renilla luciferase and neomycin-resistance genes assessed as reduction in viral replication up to 10 uM incubated for 48 hrs by luciferase reporter replicon-based assay; type: functional, organism-based; in short: as §1

Compound | inhibition (dengue virus type 2 [1]) | CC50 at 48 h [2] | EC50 (dengue virus type 3) | EC50 (dengue virus type 2 [3]) | EC50 (dengue virus type 1 [4]) | EC50 (dengue virus type 4 [5]) | Activity (dengue virus type 4 [6]) | Activity (dengue virus type 1 [7])
C[C@@H](c1ccc(Cl)cc1)n1nnc2c1NC(=O)C[C@@]21C(=O)N(CCOC(=O)CCCCCCCNC(=O)CCCC[C@@H]2SC[C@@H]3NC(=O)N[C@@H]32)c2ccc(Cl)cc21 | inactive | > 10 µM | > 5000 nM | > 5000 nM | – | – | – | –
C[C@@H](c1ccc(Cl)cc1)n1nnc2c1NC(=O)C[C@]21C(=O)N(Cc2ccc(Cl)nc2)c2ccc(Cl)cc21 | – | > 10 µM | 6 nM | 78 nM | > 5 µM | > 5 µM | – | –
C[C@@H](c1ccc(Cl)cc1)n1nnc2c1NC(=O)C[C@]21C(=O)N(Cc2ccccn2)c2ccc(Cl)cc21 | – | > 10 µM | 3 nM | 20 nM | > 5 µM | > 5 µM | – | –
C[C@@H](c1ccc(Cl)cc1)n1nnc2c1NC(=O)C[C@]21C(=O)N(CCCCCl)c2ccc(Cl)cc21 | – | > 10 µM | 19 nM | 73 nM | > 5 µM | > 5 µM | – | –
C[C@@H](c1ccc(Cl)cc1)n1nnc2c1NC(=O)C[C@]21C(=O)N(Cc2ccccc2)c2ccc(Cl)cc21 | – | > 10 µM | 20 nM | 150 nM | 2 µM | > 5 µM | – | –
C[C@@H](c1ccc(Cl)cc1)n1nnc2c1N(C)C(=O)C(C)(C)[C@]21C(=O)N(C)c2ccc(Cl)cc21 | – | > 10 µM | > 5000 nM | > 5000 nM | > 5 µM | > 5 µM | – | –
CCCCCCCCCCN1C(=O)[C@]2(CC(=O)Nc3c2nnn3[C@@H](C)c2ccc(Cl)cc2)c2cc(Cl)ccc21 | – | > 10 µM | 1200 nM | > 10000 nM | 3.4 µM | 7.3 µM | – | –
C[C@@H](c1ccc(Cl)cc1)n1nnc2c1NC(=O)C[C@]21C(=O)N(Cc2ccc(Cl)cc2)c2ccc(Cl)cc21 | – | > 10 µM | 200 nM | 3300 nM | 2.2 µM | 6.5 µM | – | –
Cc1ccc(CN2C(=O)[C@]3(CC(=O)Nc4c3nnn4[C@@H](C)c3ccc(Cl)cc3)c3cc(Cl)ccc32)cn1 | – | > 10 µM | 11 nM | 150 nM | > 5 µM | > 5 µM | – | –
C[C@@H](c1ccc(Cl)cc1)n1nnc2c1NC(=O)C[C@]21C(=O)N(Cc2cc(C(C)(C)C)cc(C(C)(C)C)c2)c2ccc(Cl)cc21 | – | > 10 µM | 5900 nM | > 10000 nM | 4.6 µM | 4.9 µM | – | –
C[C@@H](c1ccc(Cl)cc1)n1nnc2c1NC(=O)C[C@]21C(=O)N(CCN2CCOCC2)c2ccc(Cl)cc21 | – | > 10 µM | 17 nM | 75 nM | > 5 µM | > 5 µM | – | –
C[C@@H](c1ccc(Cl)cc1)n1nnc2c1NC(=O)C[C@]21C(=O)N(CCCCCCCCCCN(C)C)c2ccc(Cl)cc21 | – | > 10 µM | 98 nM | 3500 nM | 2.7 µM | 3.5 µM | – | –
COc1cc(CN2C(=O)[C@]3(CC(=O)Nc4c3nnn4[C@@H](C)c3ccc(Cl)cc3)c3cc(Cl)ccc32)cc(OC)c1 | – | > 10 µM | 790 nM | 3100 nM | 3.4 µM | 7.4 µM | – | –
COC(=O)CN1C(=O)C[C@]2(C(=O)Nc3ccc(Cl)cc32)c2nnn([C@@H](C)c3ccc(Cl)cc3)c21 | – | > 10 µM | 2700 nM | > 10000 nM | > 10 µM | > 10 µM | – | –
CC(C)N1C(=O)[C@]2(CC(=O)N(C(C)C)c3c2nnn3[C@@H](C)c2ccc(Cl)cc2)c2cc(Cl)ccc21 | – | > 10 µM | 1500 nM | > 10000 nM | 3.8 µM | 3 µM | – | –
COCCCN1C(=O)[C@]2(CC(=O)Nc3c2nnn3[C@@H](C)c2ccc(Cl)cc2)c2cc(Cl)ccc21 | – | > 10 µM | 9 nM | 40 nM | > 5 µM | > 5 µM | – | –
C[C@@H](c1ccc(Cl)cc1)n1nnc2c1NC(=O)C[C@]21C(=O)N(CCN2CCCCC2)c2ccc(Cl)cc21 | – | > 10 µM | 5 nM | 74 nM | > 5 µM | > 5 µM | – | –
C[C@@H](c1ccc(Cl)cc1)n1nnc2c1NC(=O)C[C@]21C(=O)N(CCF)c2ccc(Cl)cc21 | – | > 10 µM | 9 nM | 38 nM | > 5 µM | > 5 µM | – | –
C[C@@H](c1ccc(Cl)cc1)n1nnc2c1NC(=O)C[C@]21C(=O)N(Cc2ccc(Cl)c(F)c2)c2ccc(Cl)cc21 | – | > 10 µM | 290 nM | 4000 nM | 1.5 µM | 5.1 µM | – | –
C[C@@H](c1ccc(Cl)cc1)n1nnc2c1NC(=O)C[C@]21C(=O)N(CCCCCCCCN(C)C)c2ccc(Cl)cc21 | – | > 10 µM | 42 nM | 490 nM | > 5 µM | > 5 µM | – | –
C[C@@H](c1ccc(Cl)cc1)n1nnc2c1NC(=O)C[C@]21C(=O)N(CCOC(=O)CCCCCCCNC(=O)CCCC[C@@H]2SC[C@@H]3NC(=O)N[C@@H]32)c2ccc(Cl)cc21 | Active | > 10 µM | 16.7 nM | 41.4 nM | – | – | inactive | inactive
C[C@@H](c1ccc(Cl)cc1)n1nnc2c1NC(=O)C[C@]21C(=O)N(Cc2ccncc2)c2ccc(Cl)cc21 | – | > 10 µM | 25 nM | 72 nM | > 5 µM | > 5 µM | – | –
C[C@@H](c1ccc(Cl)cc1)n1nnc2c1NC(=O)C[C@]21C(=O)N(CCCCN2CCCCC2)c2ccc(Cl)cc21 | – | > 10 µM | 78 nM | 350 nM | > 5 µM | > 5 µM | – | –
CCCCN1C(=O)[C@]2(CC(=O)Nc3c2nnn3[C@@H](C)c2ccc(Cl)cc2)c2cc(Cl)ccc21 | – | > 10 µM | 18 nM | 75 nM | 1.3 µM | > 5 µM | – | –
CNCCN1C(=O)[C@]2(CC(=O)Nc3c2nnn3[C@@H](C)c2ccc(Cl)cc2)c2cc(Cl)ccc21 | – | > 10 µM | 22 nM | 120 nM | > 5 µM | > 5 µM | – | –
CC(C)CN1C(=O)[C@]2(CC(=O)Nc3c2nnn3[C@@H](C)c2ccc(Cl)cc2)c2cc(Cl)ccc21 | – | > 10 µM | 20 nM | 150 nM | 1.3 µM | > 5 µM | – | –
C[C@@H](c1ccc(Cl)cc1)n1nnc2c1NC(=O)C[C@]21C(=O)N(CCCCCCN(C)C)c2ccc(Cl)cc21 | – | > 10 µM | 66 nM | 900 nM | 1.5 µM | > 5 µM | – | –
C[C@@H](c1ccc(Cl)cc1)n1nnc2c1NC(=O)C[C@]21C(=O)N(Cc2cccnc2)c2ccc(Cl)cc21 | – | > 10 µM | 21 nM | 29 nM | 3.2 µM | > 5 µM | – | –
C[C@@H](c1ccc(Cl)cc1)n1nnc2c1NC(=O)C[C@]21C(=O)N(CCC(C)(C)C)c2ccc(Cl)cc21 | – | > 10 µM | 82 nM | 870 nM | 1.1 µM | 3.9 µM | – | –
